The subject of assay [1] is Trypanosoma brucei brucei. The assay is described as follows: Antitrypanosomal activity against bloodstream form of Trypanosoma brucei brucei LAB 110 EATRO after 48 hrs by Z1 zoulter counter. The conditions noted are these: for IC50: Trypanosoma brucei, LAB 110 EATRO, 48 h. It counts as functional, organism-based. Put shortly: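 Bloodstream forms were grown axenically in HMI-18 (IMDM with 1 μM hypoxanthine and 20% horse serum). Compounds were dissolved in water or DMSO, with final DMSO ≤0.3%. […] Parasites were counted by Coulter counter.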

Assay [2] has as its system Trypanosoma brucei brucei. Nature of the assay: Activity at bloodstream Trypanosoma brucei brucei 5'-deoxy-5'-(methylthio)-adenosine phosphorylase by spectrophotometry in presence of 50 mM PO4- relative to control. The conditions noted are these: LAB 110 EATRO. In a few lines: (§1)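 Enzyme was a cell-free extract of bloodstream trypanosomes harvested from rats. It was prepared by freeze-thawing three times in dry ice-methanol, spinning at 5,000 × g for 10 min, and dialysing 1 h (0.05 M Tris-HCl, 0.1 mM EDTA, 1 mM 2-mercaptoethanol, pH 7.4) to remove phosphate. The mix held 0 or 50 mM potassium phosphate pH 7.4, xanthine oxidase and 25–500 μM substrate. Adenine-derived 2,8-dihydroxyadenine was read at 305 nm over 1 h at 37°C. Activity is expressed relative to MTA.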

The test system of assay [3] is Trypanosoma brucei brucei. The assay is described as follows: Activity at bloodstream Trypanosoma brucei brucei 5'-deoxy-5'-(methylthio)-adenosine phosphorylase by spectrophotometry relative to control. The conditions noted are these: LAB 110 EATRO. More on the design: concentration or dose not given beside the values. Put shortly: as §1
The species named for assay [4] is Mus musculus. The assay is described as follows: Activity at mouse liver 5'-deoxy-5'-(methylthio)-adenosine phosphorylase. Further details: concentration or dose not given beside the values.
The test system of assay [5] is Trypanosoma brucei rhodesiense. The assay is described as follows: Growth stimulation of pentamidine and melarsoprol-resistant bloodstream form of Trypanosoma brucei rhodesiense isolate KETRI 243 at 100 uM after 48 hrs by Z1 zoulter counter.
The subject of assay [6] is Trypanosoma brucei brucei. The assay is described as follows: Growth stimulation of diamidine and melarsoprol-resistant bloodstream form of Trypanosoma brucei brucei isolate KETRI 243-As10-3 at 100 uM after 48 hrs by Z1 zoulter counter. The format is functional, organism-based.

Calls of active or inactive are those of the source. No cut-off for these calls is given here.

Take `Nc1ncnc2c1ncn2COCCSCCO`: inhibition in assay [1] was half-maximal at 64 µM (IC50). In addition, the Activity in assay [2] was found to be 56%; in assay [3] it was 78%.
As for `CSC[C@H]1O[C@@H](n2ccc3c(NC(C)=O)ncnc32)[C@H](OC(C)=O)[C@@H]1OC(C)=O`, the IC50 (usually the concentration that inhibits the measured activity by half) in assay [1] is 46 µM.
The compound `Nc1ncnc2c1ncn2[C@@H]1O[C@H](CSCCO)[C@@H](O)[C@H]1O` gave an IC50 in assay [1] of 0.54 µM. Also, the Activity in assay [2] was found to be 96%; in assay [3], 100%.
The compound `CCCSC[C@H]1O[C@@H](n2cnc3c(N)ncnc32)[C@H](O)[C@@H]1O` displayed an IC50 in assay [1] of 46 µM. The Activity in assay [2] worked out at 57.5%; in assay [3], 26%; in assay [4] it was 100%.
With `CC(=O)OCCSC[C@H]1O[C@@H](n2cnc3cncnc32)[C@H](OC(C)=O)[C@@H]1OC(C)=O`, the IC50 in assay [1] was found to be 3.65 µM.
The compound `OCCSC[C@H]1O[C@@H](n2cnc3c2ncn2ccnc32)[C@H](O)[C@@H]1O` displayed an IC50 in assay [1] greater than 100 µM. For the same compound, the Activity stood at 56% in assay [2] and 62% in assay [3].
As to `Nc1ncnc2c1ncn2[C@@H]1O[C@H](CSCCCO)[C@@H](O)[C@H]1O`, in assay [1], half-maximal inhibition (IC50) was put at 170 µM. The figures for the Activity in assay [2] and in assay [3] were 72.5% and 27.4%, respectively.
On to `CC(=O)OCCSC[C@H]1O[C@@H](n2cnc3c(F)ncnc32)[C@H](OC(C)=O)[C@@H]1OC(C)=O`, for which the IC50 in assay [1] was greater than 100 µM.
With `Nc1ncnc2c1ncn2[C@@H]1O[C@H](CSCCF)[C@@H](O)[C@H]1O`, the IC50 in assay [1] stood at 0.2 µM. In addition, the figures for the Activity in assay [2], in assay [3] and in assay [4] were 75.3%, 29.3% and 64%, respectively.
Compound `OCCSC[C@H]1O[C@@H](n2cnc3cncnc32)[C@H](O)[C@@H]1O` returned an IC50 in assay [1] of 34 µM. Moreover, the Activity in assay [2] was found to be 11%; in assay [3], 4%.
In assay [1], `NCCSC[C@H]1O[C@@H](n2cnc3c(N)ncnc32)[C@H](O)[C@@H]1O` yielded an IC50 greater than 100 µM. Besides, the result in assay [5] was Active.
In turn, `CC(=O)OCCSC[C@@H]1C[C@@H](OC(C)=O)[C@H](n2cnc3c(N)ncnc32)O1` returned an IC50 in assay [1] of 0.64 µM.
On the same count and under the same terms, for `Nc1ncnc2c1ncn2C[C@H](O)CSCCO` the value was 60 µM; for `CC(=O)OCCSC[C@H]1O[C@@H](n2cnc3c(N)nc(N)nc32)[C@H](OC(C)=O)[C@@H]1OC(C)=O`, 12.5 µM; for `CC(=O)OCCSC[C@H](COC(C)=O)O[C@H](COC(C)=O)n1cnc2c(N)ncnc21`, 5.3 µM.
In assay [1], `OCCSC[C@H]1O[C@@H](n2cnc3c(F)ncnc32)[C@H](O)[C@@H]1O` registered an IC50 greater than 100 µM. The figures for the Activity in assay [2] and in assay [3] were 42% and 60%, respectively.
For `CNC[C@H]1O[C@@H](n2cnc3c(N)ncnc32)[C@H](O)[C@@H]1O` the same measures were greater than 100 µM, 4% and 0%.
Regarding `OCCSC[C@H]1O[C@@H](n2cnc3c(O)ncnc32)[C@H](O)[C@@H]1O`, the IC50 in assay [1] is greater than 100 µM. For the same compound, the Activity in assay [2] and in assay [3] was 0% each time.
Compound `Nc1ncnc2c1ncn2[C@@H](CO)O[C@@H](CO)CSCCO` showed an IC50 in assay [1] of 14 µM. The Activity in assay [2] stood at 44%; in assay [3], 0%.
On the same counts, the results for `Nc1ncnc2c1ncn2[C@H]1CC[C@@H](CSCCO)O1` are 100 µM, 17% and 18%.
Turning to `NCCCSC[C@H]1O[C@@H](n2cnc3c(N)ncnc32)[C@H](O)[C@@H]1O`, the half-maximal inhibitory concentration (IC50) in assay [1] was greater than 100 µM. Moreover, the figures for the Activity in assay [2] and in assay [3] were 46% and 60%, respectively.
Consider `NC(=O)c1ncn([C@@H]2O[C@H](CSCCO)[C@@H](O)[C@H]2O)n1`, for which the “inhibition (INH)” value in assay [1] worked out at 9%. In addition, the Activity is 61% in assay [2] and 70% in assay [3]. In addition, the result in assay [5] was Active.
For `Nc1nc(F)nc2c1ncn2[C@@H]1O[C@H](CSCCO)[C@@H](O)[C@H]1O`, the IC50 in assay [1] was determined as 1.9 µM. The Activity in assay [2] was 148%; in assay [3], 106%.
`CC(=O)OCCSC[C@H]1O[C@@H](n2cnc3c(N)ncnc32)[C@H](OC(C)=O)[C@@H]1OC(C)=O`: in assay [1], the 50% inhibitory concentration (IC50) is 0.32 µM.
The compound `CC(=O)O[C@@H]1[C@H](OC(C)=O)[C@@H](CSCCF)O[C@H]1n1cnc2c(N)ncnc21` showed an IC50 in assay [1] of 0.83 µM.
Take `Nc1ncnc2c([C@@H]3N[C@H](CSCCO)[C@@H](O)[C@H]3O)c[nH]c12`: the IC50 in assay [1] is greater than 10 µM.
For the compound `Nc1ncnc2c1ncn2[C@@H]1O[C@H](CSCCO)C[C@H]1O`, the midpoint of inhibition in assay [1], the IC50, lay at 12.5 µM. Moreover, the values for the Activity in assay [2] and in assay [3] were 39.4% and 37.8%, respectively.
`Nc1ncnc2c1ncn2[C@H]1C[C@H](O)[C@@H](CSCCO)O1`: the IC50 in assay [1] was greater than 100 µM. The outcome in assay [6] was Active. For the same compound, the Activity was 100% in assay [2] and 81% in assay [3].
As to `COC(=O)CSC[C@H]1O[C@@H](n2cnc3c(N)ncnc32)[C@H](O)[C@@H]1O`, in assay [1], the midpoint of inhibition, the IC50, lay at 130 µM. Besides, the Activity in assay [2] came out at 84%; in assay [3], 34%.
For the compound `CSC[C@H]1O[C@@H](n2cnc3c(N)ncnc32)[C@H](O)[C@@H]1O` [METHYLTHIOADENOSINE], in assay [1], the IC50 is 100 µM. The Activity in assay [2], in assay [3] and in assay [4] was 100% each time.
`CC(=O)OCCSC[C@H]1O[C@@H](n2cnc3c(N)ncnc32)C[C@@H]1OC(C)=O` returned an IC50 in assay [1] of 22 µM.
With `Nc1ncnc2c1nnn2[C@@H]1O[C@H](CSCCO)[C@@H](O)[C@H]1O`, in assay [1], it took 7 µM to reach half-maximal inhibition (IC50).
In assay [1], `Nc1ncnc2c1ncn2[C@@H]1O[C@H](CSCCCF)[C@@H](O)[C@H]1O` showed an IC50 of 120 µM. Further, the Activity in assay [2] worked out at 47.5%; in assay [3], 31.3%; in assay [4] it was 64%.
`CC(=O)OCCSC[C@H]1O[C@@H](n2cnc3c(C)ncnc32)[C@H](OC(C)=O)[C@@H]1OC(C)=O` had an IC50 in assay [1] of 9.3 µM.
`CSC[C@H]1O[C@@H](n2ccc3c(N)ncnc32)[C@H](O)[C@@H]1O` yielded an IC50 in assay [1] of 67 µM. Further, the Activity in assay [2] and in assay [3] was 0% each time.
`CC(=O)OCCSC[C@H]1O[C@@H](n2cnc(C(N)=O)n2)[C@H](OC(C)=O)[C@@H]1OC(C)=O` had an IC50 in assay [1] of 26.5 µM.
In assay [1], `Nc1ncnc2c1ccn2[C@@H]1O[C@H](CSCCO)[C@@H](O)[C@H]1O` showed a 50% inhibitory concentration (IC50) of 0.042 µM. Besides, the Activity in assay [2] and in assay [3] was 0% in each case.
In the case of `CCSC[C@H]1O[C@@H](n2cnc3c(N)ncnc32)[C@H](O)[C@@H]1O`, the Activity in assay [2] turned out to be 76.2%; in assay [3] it was 26.9%; in assay [4], 100%.
Regarding `CC(=O)OCCSC[C@H]1O[C@@H](n2cnc3c(N)nc(F)nc32)[C@H](OC(C)=O)[C@@H]1OC(C)=O`, the 50% inhibitory concentration (IC50) in assay [1] amounted to 2.75 µM.
The compound `CC(=O)OCCSC[C@H]1O[C@@H](n2ccc3c(N)ncnc32)[C@H](OC(C)=O)[C@@H]1OC(C)=O` yielded an IC50 in assay [1] of 0.145 µM.
Regarding `CC(=O)OCCSC[C@H]1O[C@@H](n2cnc3c2ncn2ccnc32)[C@H](OC(C)=O)[C@@H]1OC(C)=O`, the concentration for half-maximal inhibition (IC50) in assay [1] is 35 µM.
Take `Nc1nc(N)c2ncn([C@@H]3O[C@H](CSCCO)[C@@H](O)[C@H]3O)c2n1`: in assay [1], it took 3.9 µM to reach half-maximal inhibition (IC50). In addition, the Activity in assay [2] worked out at 29%; in assay [3], 18%.
In the case of `Nc1ncnc2c1ncn2C[C@@H](O)CSCCO`, the IC50 in assay [1] was greater than 100 µM.
As for `Cc1ncnc2c1ncn2[C@@H]1O[C@H](CSCCO)[C@@H](O)[C@H]1O`, the IC50 in assay [1] stood at 24.5 µM. In addition, the Activity stood at 2% in assay [2] and 25% in assay [3].

(Values after ChEMBL document CHEMBL1151452, “Novel trypanocidal analogs of 5'-(methylthio)-adenosine” (Antimicrob Agents Chemother, 2008).)
